# A selection: hits, their analogues and other compounds. The true share with any hit is near 1.6%.
# PKA-R1A act = PKA-R1A complex activation. P00514+P68181. PKA-R1A dissociation, Cy5-IP20 fluorescence polarization; scaled: DMSO 0%, 113 µM cGMP 100%. activation, % at 11.4 µM. 340,000 compounds, 0.083% hits;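 active means percent activation above the mean of all tested compounds plus 3 SD, cut at about 19% in these data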;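 further: higher means more PKAc released from R1A so a rise in polarization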
# Rpn11 inh = Rpn11 (human) deubiquitinase inhibition | human 26S proteasome, Ub4-pepOG fluorescence polarization; 20S core pre-blocked with epoxomicin | AID 588493 | calls only at 20 µM | 360,000 compounds, 0.59% hits | O00487;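 active means inhibition at 20 µM, scaled to each plate's controls, above about 33%, limit read from the data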
# Target sequence (O00487 whole entry, looked up): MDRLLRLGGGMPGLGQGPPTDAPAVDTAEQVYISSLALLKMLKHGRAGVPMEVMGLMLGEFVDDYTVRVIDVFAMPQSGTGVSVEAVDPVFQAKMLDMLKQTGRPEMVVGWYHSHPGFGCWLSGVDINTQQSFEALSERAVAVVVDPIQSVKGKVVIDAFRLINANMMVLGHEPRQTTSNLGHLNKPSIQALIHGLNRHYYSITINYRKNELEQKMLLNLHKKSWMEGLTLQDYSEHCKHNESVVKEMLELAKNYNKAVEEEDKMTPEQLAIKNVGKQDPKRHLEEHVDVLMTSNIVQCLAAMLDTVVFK
# HNF4A DNA FP = change in binding of human HNF4 alpha to DNA. P41235. HNF4a-FITC DNA binding, fluorescence polarization, 1 h. activity change, % at 10 µM. 360,000 compounds, 0.3% hits. AID 1224865; in the data active means activity change above about 30%, passing the limit was not always enough
# PKA-R2B activ = activators of human PKA-R2B complex; PKA-R2B holoenzyme dissociation, Cy5-IP20 fluorescence polarization; R2B truncated from residue 108, S112A mutant; 0% DMSO only, 100% 113 µM cGMP; activation, % at 11.4 µM; P22694+P31323; 340,000 compounds, 0.079% hits;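 active means activation above a cutoff set at the mean over all compounds plus 3 SD, cut at about 18% in these data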;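 further: higher means more holoenzyme dissociation and a rise in polarization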
# TPT1 inh = blocks Candida albicans tRNA 2'-phosphotransferase. recombinant caTPT1, FP RNA substrate dephosphorylation. inhibition, % at 5 µM. 300,000 compounds, 0.81% hits;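 active means inhibition above the mean of all tested compounds plus 3 SD, set per screening campaign, cut at about 24% in these data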;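 further: plate controls were DMSO alone for no effect and ferristatin control at 100 nM for full effect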
# CSN inh = CSN deneddylation inhibition. Q92905. Purified CSN, SCF-Nedd8-OG deneddylation, fluorescence polarization. inhibition, % at 12.5 µM. 360,000 compounds, 0.38% hits;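 active means pattern-corrected inhibition above about 35%, with an unprinted fluorescence ratio check between 0.5 and 1.5, limit read from the data, passing the limit was not always enough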;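 further: 0% = enzyme with substrate and 100% = substrate without enzyme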
#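 Test system: purified human Csn5 enzyme expressed in HEK293T cells. Amount: 0.24 nM enzyme. Reagent: SCFSkp2-Nedd8OG substrate at 10 nM final. Schedule: 90 min incubation of compound, enzyme and substrate at room temperature. Detection: fluorescence polarization. Read-out: % inhibition of substrate cleavage by Csn5.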
# TPT1 inh confirm = confirmation of Candida albicans TPT1 inhibitors | inhibition, % at 5 µM | recombinant caTPT1, fluorescence polarization, RNase T1 coupled | 2,400 compounds, 74% hits | shares compounds with TPT1 inh | AID 2149;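 active means inhibition above the primary screen limit, the mean inhibition of all tested compounds plus 3 SD, cut at about 25% in these data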
# RNase T1 inh = counter-screen for TPT1 inhibitors: inhibitors of Aspergillus oryzae RNase T1; shares compounds with TPT1 inh; RNase T1 cleavage, fluorescence polarization, 1536-well; inhibition, % at 5 µM; 2,400 compounds, 83% hits; AID 2153;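 active means inhibition above the solvent-only control well mean plus 3 SD, limit set per screening run, cut at about 23% in these data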;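 further: plate controls were DMSO wells with enzyme for no effect and wells without RNase T1 for full effect; inhibitors block cleavage so intact labeled substrate keeps polarization high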
# Target sequence (P00651 whole entry, looked up): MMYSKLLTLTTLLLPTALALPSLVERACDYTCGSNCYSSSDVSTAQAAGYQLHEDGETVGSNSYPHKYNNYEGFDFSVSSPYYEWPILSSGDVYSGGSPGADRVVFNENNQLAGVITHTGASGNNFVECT
# Starred values were filed as active, the others as inactive; i = inactive; x = no result given; + = active, no number.
SMILES,PKA-R1A act,Rpn11 inh,HNF4A DNA FP,PKA-R2B activ,TPT1 inh,CSN inh,TPT1 inh confirm,RNase T1 inh
COc1ccccc1NC(=O)/C(C#N)=C/c1cc([N+](=O)[O-])ccc1N1CCCC1,4,i,-105,12,38*,-77,74*,85*
Cc1csc(NC(=O)c2sc3nc(-c4cccs4)ccc3c2N)n1,x,x,x,x,27*,x,26*,41*
COc1cc(/C=C(\C#N)c2ccccn2)cc(OC)c1O,7,x,4,-4,56*,12,72*,76*
CC[C@]12c3[nH]c4cc(-c5ccco5)ccc4c3CCN1C(=O)[C@@H](CC(=O)NCC13CC4CC(CC(C4)C1)C3)C[C@@H]2C(=O)N1CCN(C(=O)C2CC2)CC1,-7,i,2,-3,x,7,x,x
COCCN(CCOC)Cc1c(O)ccc2c1O/C(=C\c1ccc(C)o1)C2=O,5,i,32,-2,27*,10,34*,46*
COc1ccccc1NS(=O)(=O)c1cc([N+](=O)[O-])ccc1N/N=C/c1sc(N2CCOCC2)nc1-c1ccccc1,2,x,75*,-2,97*,53*,111*,110*
O=C(Nc1ccccc1)NC1CCN(Cc2ccccc2)CC1,-2,i,2,-7,30*,3,2,7
COc1cc(/C=C2\SC(=S)N(c3cccnc3)C2=O)ccc1O,0,x,0,-9,23,149,x,x
COc1ccc(CCNc2c([N+](=O)[O-])ncn2C)cc1OC,-2,i,-2,-1,0,1,x,x
CCCN1CCC2(CC1)C(C#N)=C(N)Oc1c2sc2nc(C)cc(C)c12,-4,i,1,-1,24*,-2,19,27*
CSc1nc(-c2ccc(N(C)C)cc2)c(C#N)c(=O)n1C,-6,i,5,-2,31*,4,41*,52*
O=C1/C(=C/N(C(=O)c2ccco2)c2ccc(Br)cc2)Sc2ccccc21,-3,+,14,-4,70*,21,71*,85*
COc1cccc(Nc2n[nH]c(=S)s2)c1,-1,i,4,-2,-4,-6,x,x
C=CCNC(=O)COc1c(C)ccc(C)c1C,-6,i,0,-5,-1,1,x,x
O=C(CCCN1C(=O)/C(=C\c2ccco2)SC1=S)Nc1ccc2ccccc2c1,-1,i,11,6,19,19,x,x
CCN(C(=O)C1CC1)C1CCS(=O)(=O)C1 (stereo unspecified),-3,i,1,7,3,-5,x,x
Cc1sc2nc(SCC(=O)N3CCOCC3)[nH]c(=O)c2c1-c1ccccc1,-11,i,9,2,1,6,x,x
Cc1ccc(C(=O)NN2C(=O)/C(=C/c3cccn3C)SC2=S)cc1,-4,x,88*,-7,79*,21,96*,112*
Cc1cc(C)n2nc(SCC(=O)NC(=O)c3ccc(OC(F)F)cc3)nc2n1,-7,i,-2,-4,x,-9,x,x
O/C(=C\c1ccc2ccccc2n1)c1ccncc1,-1,i,23,9,53*,11,81*,90*
COc1ccc(C2C(C#N)=C(N)N(c3sc4c(c3C#N)CCCC4)C3=C2C(=O)CC(C)(C)C3)cc1 (stereo unspecified),-15,i,10,-7,28*,30,8,6
Cc1cc(/C=C2\SC(=S)N(Cc3ccco3)C2=O)c(C)n1-c1ccccc1,-7,x,45*,-12,102*,24,98*,106*
CN(C)c1ccc(/C=C2\SC(=S)N(Nc3ncc(C(F)(F)F)cc3Cl)C2=O)cc1,3,x,166,3,123*,-68,141*,130*
CC1(C)CC(=O)C(C2=NC3(CCCCCC3)Cc3ccccc32)=C(O)C1,1,i,2,2,28*,1,-1,4
O=C(CCSc1ccccc1)NCC1CCCO1 (stereo unspecified),-9,i,-4,5,-4,1,x,x
SMILES,PKA-R1A act,Rpn11 inh,HNF4A DNA FP,PKA-R2B activ,TPT1 inh,CSN inh,TPT1 inh confirm,RNase T1 inh
COC(=O)c1ccccc1CSc1nsc(/C=C/N(C)C)c1C#N,-12,x,55*,-8,92*,16,35*,48*
COc1ccc(C)cc1NC(=O)C1CCN(C(=O)C2CC(=O)N(c3ccc(C)cc3)C2)CC1 (stereo unspecified),-14,i,-1,-2,-5,-3,x,x
CC[n+]1c(/C=C/N(C)c2ccccc2)oc2ccccc21,-16,x,26,10,36*,27,49*,61*
COc1ccc(S(=O)(=O)N2CCN(Cc3ccc4c(c3)OCO4)CC2)cc1F,3,i,-2,-4,0,-2,x,x
CCOc1ccc2nc(N3CCCCCC3)sc2c1,2,i,1,-2,1,4,x,x
Cc1sc2ncn(CC(=O)NCCCC(=O)N3CCN(Cc4ccc5c(c4)OCO5)CC3)c(=O)c2c1C,3,i,2,4,-3,1,x,x
Cc1cc(C(=O)OCC(=O)NCc2ccco2)c(C)o1,-5,i,-4,-8,-2,-2,x,x
CCNc1ccc(Br)cc(C(=O)/C=C/c2ccc(Cl)cc2Cl)c1=O,3,i,15,-12,69*,28,85*,92*
COc1ccc(-n2c(C)cc(/C=C3/SC(=S)N(C)C3=O)c2C)cc1,-10,x,52*,0,28*,16,63*,75*
Cc1ccccc1C(=O)NC(CC(C)C)C(=O)OCC(=O)c1c(N)n(C)c(=O)n(C)c1=O (stereo unspecified),-10,i,-3,0,0,3,x,x
Cc1ccc(C)c(Cn2c3ccccc3c3cnn(CC(=O)NCCCN4CCCCC4)c(=O)c32)c1,-3,i,2,3,0,0,x,x
O=C(N/N=C/c1c(O)n(-c2ccccc2Cl)c(=O)c2ccccc12)C1COc2ccccc2O1 (stereo unspecified),-1,i,15,-10,26*,13,65*,79*
CCCN1C=CC(=C/C=C(\C#N)C(=O)OCC)C=C1,x,x,x,x,181*,x,190*,177*
CCC(=O)N1CCN(c2ccccc2NC(=S)NC(=O)c2cccc([N+](=O)[O-])c2)CC1,-3,i,2,-4,39*,2,5,5

# High-throughput results: PubChem, several laboratories
